How the values were obtained:
[1] = melting temperature; fluorescence melt of hairpins on a sequencing array, two-state fit, raised by 9.35 °C to match UV melts; settings: sodium 0.088 M
Outline: (§1)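 Melting temperature and folding enthalpy were derived from bootstrapped two-state fits. The fitted temperatures were raised by 9.35 °C to agree with UV melts, and four replicates were combined by inverse variance. The underlying data were Cy3 fluorescence images of library hairpins, with annealed Cy3 and quencher oligos, on a sequenced MiSeq flow cell in 50 mM Na-HEPES pH 8.0, 25 mM NaCl, taken in 2.5 °C steps up to 60 °C, normalised to pre-quench Cy3 and to control constructs.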

[2] = folding enthalpy; higher = less favourable; fluorescence melt of hairpins on a sequencing array, two-state fit; settings: sodium 0.088 M
Outline: as §1

Sequence	Tm [1]	folding enthalpy [2]
GCAACCCGAAAGGGTGC (((.(((....))))))	64.1 °C	-19.1 kcal/mol
GCAACCGAAAGGTCTTGC ((((((....)))..)))	35.7 °C	-16.5 kcal/mol
GCAACCGAAAGGTGCTGC ((((((....)))..)))	57.1 °C	-23.5 kcal/mol
GCAACCGAAAGGTTATGC ((((((....)))..)))	44.1 °C	-12.3 kcal/mol
GCAACCGAAAGGTTTGC ((((((....))).)))	55.7 °C	-23.6 kcal/mol
GCAACCGAAAGGTTTTGC ((((((....)))..)))	39.9 °C	-14.4 kcal/mol
GCAACGCGAAAGCACTGC (((..((....))..)))	41.4 °C	-11.4 kcal/mol
GCAACGCGAAAGCCCTGC (((..((....))..)))	23.8 °C	-7.63 kcal/mol
GCAACGCGAAAGCGAGGC ((..(((....)))..))	59.9 °C	-13.5 kcal/mol
GCAACGGGAAACCGTCGC ((.((((....)))).))	49.4 °C	-28.3 kcal/mol
GCAACGGGAAACCGTTAC (.(((((....))))).)	38.6 °C	-13.3 kcal/mol
GCAACTACGAAAGTATGC (((..(((....))))))	32.1 °C	-16.5 kcal/mol
GCAACTGGAAACAGCTGC (((.(((....))).)))	46.2 °C	-35.8 kcal/mol
GCAAGACGAAAGTCCTGC (((.(((....))).)))	48.7 °C	-26.4 kcal/mol
GCAAGAGAAATCTTGC ((((((....))))))	52.8 °C	-38.3 kcal/mol
GCAAGCCCGAAAGGGTGC (((..(((....))))))	47.2 °C	-14.4 kcal/mol
GCAAGCGAAAGCTGGTGC ((((((....)))..)))	47.6 °C	-20.9 kcal/mol
GCAAGCGAAAGCTGTTGC ((((((....)))..)))	45.9 °C	-15.7 kcal/mol
GCAAGCGAAAGCTTTTGC ((((((....)))..)))	42.2 °C	-12.8 kcal/mol
GCAAGGACGAAAGTCTGC (((..(((....))))))	44.6 °C	-17.5 kcal/mol
GCAAGGCGAAAGCGTAGC ((.(.((....)).).))	40.5 °C	-11.6 kcal/mol
GCAAGGCGAAAGCTATGC (((..((....))..)))	42.4 °C	-20.8 kcal/mol
GCAAGGCGAAAGCTTTGC ((((.((....)).))))	63.9 °C	-39 kcal/mol

Sequence	Tm [1]	folding enthalpy [2]
GCAAGTCCGAAAGGATGC (((..(((....))))))	37.7 °C	-16.1 kcal/mol
GCAAGTGGAAACACCTGC (((.(((....))).)))	40.5 °C	-25.3 kcal/mol
GCAATCCGAAAGGATGC (((.(((....))))))	56.4 °C	-26 kcal/mol
GCAATCGAAAGATTCTGC ((((((....)))..)))	33.7 °C	-16 kcal/mol
GCAATCGAAAGATTGTGC ((((((....)))..)))	51.1 °C	-27.1 kcal/mol
GCAATCGCGAAAGCGTGC (((..(((....))))))	44 °C	-12.5 kcal/mol
GCAATCGGAAACAATTGC (((((.(....).)))))	38 °C	-27.9 kcal/mol
GCAATCGGAAACGACTGC (((.(((....))).)))	45.1 °C	-28.9 kcal/mol
GCAATCTCGAAAGAGTGC (((..(((....))))))	43.2 °C	-24.5 kcal/mol
GCAATGCGAAAGCACCGC ((..(((....)))..))	33 °C	-9.88 kcal/mol
GCAATGCGAAAGCCCTGC (((..((....))..)))	28.4 °C	-10.3 kcal/mol
GCAATGCGAAAGCCTCGC ((.(.((....)).).))	31.5 °C	-10.9 kcal/mol
GCAATGCGAAAGCGCTGC (((..((....))..)))	49.2 °C	-20 kcal/mol
GCAATGCGAAAGCTATGC (((..((....))..)))	50.6 °C	-20.4 kcal/mol
GCAATGCGAAAGCTTCGC ((.(.((....)).).))	44 °C	-11.9 kcal/mol
GCAATGCGAAAGCTTGGC ((.(.((....)).).))	40.6 °C	-19.1 kcal/mol
GCAATGTCGAAAGACTGC (((..(((....))))))	44.9 °C	-20.3 kcal/mol
GCAATTCGAAAGAAATGC (((.(((....))).)))	46.1 °C	-36.8 kcal/mol
GCAATTCGAAAGAATGC (((.(((....))))))	48.1 °C	-29.3 kcal/mol
GCACAACGAAAGTTATGC (((.(((....))).)))	44.5 °C	-34.9 kcal/mol
GCACAACGAAAGTTCTGC (((.(((....))).)))	36.8 °C	-26.1 kcal/mol
GCACAAGCGAAAGCTTGC (((..(((....))))))	37.8 °C	-7.33 kcal/mol
GCACACCGAAAGGTATGC (((.(((....))).)))	50.8 °C	-32.8 kcal/mol

Sequence	Tm [1]	folding enthalpy [2]
GCACACCGAAAGGTCTGC (((.(((....))).)))	47 °C	-26.5 kcal/mol
GCACACGAAAGTGAGTGC ((((((....)))..)))	51.7 °C	-30.9 kcal/mol
GCACACGCGAAAGCGTGC (((..(((....))))))	45 °C	-5.12 kcal/mol
GCACACGGAAACATGCGC ((.((.(....).)).))	30.2 °C	-19.6 kcal/mol
GCACACGGAAACGTATGC (((.(((....))).)))	45.2 °C	-28 kcal/mol
GCACACGGAAACGTGTAC (.(((((....))))).)	41.2 °C	-13.8 kcal/mol
GCACAGCGAAAGCAGTGC ((((.((....)).))))	69.2 °C	-34.1 kcal/mol
GCACAGCGAAAGCCATGC (((..((....))..)))	38 °C	-11.9 kcal/mol
GCACAGCGAAAGCCGAGC ((.(.((....)).).))	39.3 °C	-12.6 kcal/mol
GCACAGCGAAAGCCGTGC ((((.((....)).))))	65.6 °C	-24.4 kcal/mol
GCACAGCGAAAGCGGGGC ((.(.((....)).).))	65.9 °C	-34.6 kcal/mol
GCACAGCGAAAGCTAGGC ((..(((....)))..))	45.2 °C	-15.4 kcal/mol
GCACAGCGAAAGCTCCGC ((..(((....)))..))	28.1 °C	-9.89 kcal/mol
GCACAGCGAAAGCTTCGC ((..(((....)))..))	39.8 °C	-12.4 kcal/mol
GCACAGGAAACTGTGC ((((((....))))))	67 °C	-36.1 kcal/mol
GCACAGGGAAACCCGTGC ((((.((....)).))))	55.4 °C	-36.8 kcal/mol
GCACAGGGAAACCTACGC ((..(((....)))..))	34.9 °C	-15.8 kcal/mol
GCACAGGGAAACCTATGC (((.(((....))).)))	37.1 °C	-24.2 kcal/mol
GCACAGGGAAACCTGCAC (..((((....))))..)	28.4 °C	-10.3 kcal/mol
GCACAGTCGAAAGACTGC (((..(((....))))))	39.3 °C	-8.86 kcal/mol
GCACATCGAAAGATCTGC (((.(((....))).)))	36 °C	-28.3 kcal/mol
GCACATGGAAACATGCAC (..((((....))))..)	28.2 °C	-15.2 kcal/mol
GCACATGGAAACATGCGC ((.((((....)))).))	49.9 °C	-48.8 kcal/mol

Sequence	Tm [1]	folding enthalpy [2]
GCACCACGAAAGTGATGC (((.(((....))).)))	55.7 °C	-36.5 kcal/mol
GCACCACGAAAGTGTGC (((.(((....))))))	58.6 °C	-34.6 kcal/mol
GCACCACGAAAGTGTTGC (((.(((....))).)))	52.6 °C	-35.9 kcal/mol
GCACCAGGAAACCGGTGC (((((.(....).)))))	58.3 °C	-42.4 kcal/mol
GCACCAGGAAACTGGCGC ((.((((....)))).))	55.6 °C	-41.4 kcal/mol
GCACCATCGAAAGATTGC (((..(((....))))))	29.1 °C	-20 kcal/mol
GCACCCGAAAGGGCCTGC ((((((....)))..)))	34.5 °C	-13.4 kcal/mol
GCACCCTCGAAAGAGTGC (((..(((....))))))	41.6 °C	-23.1 kcal/mol
GCACCGCGAAAGCACTGC (((..((....))..)))	31.2 °C	-8.63 kcal/mol
GCACCGCGAAAGCGGAGC ((.((((....)))).))	69 °C	-16.4 kcal/mol
GCACCGCGAAAGCGTCGC ((..(((....)))..))	41.2 °C	-12.8 kcal/mol
GCACCGGCGAAAGCCTGC (((..(((....))))))	39.1 °C	-12.6 kcal/mol
GCACCGGGAAACCGACGC ((..(((....)))..))	38 °C	-24.1 kcal/mol
GCACCGGGAAACCGGCAC (..((((....))))..)	28.3 °C	-8.06 kcal/mol
GCACCTCCGAAAGGATGC (((..(((....))))))	36.5 °C	-21.9 kcal/mol
GCACCTGGAAACAGGTAC (.(((((....))))).)	40.9 °C	-13.2 kcal/mol
GCACGACGAAAGTCTTGC (((.(((....))).)))	53.7 °C	-35.8 kcal/mol
GCACGCACGAAAGTGTGC (((..(((....))))))	52.6 °C	-23.2 kcal/mol
GCACGCGAAAGCGACTGC ((((((....)))..)))	43.8 °C	-12.6 kcal/mol
GCACGCGAAAGCGATTGC ((((((....)))..)))	45.9 °C	-14.2 kcal/mol
GCACGCGAAAGCGTCTGC ((((((....)))..)))	47.4 °C	-11.1 kcal/mol

Source: the array DNA melting data of Ke et al. (doi:10.1101/2024.01.08.574731)
